Measurements as given in ChEMBL document CHEMBL1240360, “TMC278, a next-generation nonnucleoside reverse transcriptase inhibitor (NNRTI), active against wild-type and NNRTI-resistant HIV-1” (Antimicrob Agents Chemother, 2010).

Columns and labels:
[1] = tested on: Human immunodeficiency virus 1; test: Antiviral activity against Human immunodeficiency virus 1 subtype D isolate 92UG035 infected in human PBMC cells by cell based assay; conditions: Human immunodeficiency virus 1, subtype D 92UG035, PBMC
[2] = tested on: Human immunodeficiency virus 1; test: Antiviral activity against Human immunodeficiency virus 1 subtype A isolate 92UG029 infected in human PBMC cells by cell based assay; conditions: Human immunodeficiency virus 1, subtype A isolate 92UG029, PBMC
[3] = tested on: Human immunodeficiency virus 1; test: Antiviral activity against Human immunodeficiency virus 1 subtype B isolate JR-CSF infected in human PBMC cells by cell based assay
[4] = tested on: Human immunodeficiency virus 1; test: Antiviral activity against Human immunodeficiency virus 1 subtype E isolate CMU08 infected in human PBMC cells by cell based assay; conditions: Human immunodeficiency virus 1, subtype E isolate CMU08, PBMC
[5] = tested on: Human immunodeficiency virus 1; test: Antiviral activity against Human immunodeficiency virus 1 subtype G isolate JV1083 infected in human PBMC cells by cell based assay; conditions: Human immunodeficiency virus 1, subtype G isolate JV1083, PBMC
[6] = tested on: Human immunodeficiency virus 1; test: Antiviral activity against Human immunodeficiency virus 1 group M subtype B assessed as days to viral replication breakthrough at 40 nM by cell based assay; format: functional
[7] = tested on: Human immunodeficiency virus 1; test: Antiviral activity against Human immunodeficiency virus 1 group M subtype C assessed as days to viral replication breakthrough at 10 nM by cell based assay; format: functional
[8] = tested on: Human immunodeficiency virus 1; test: Antiviral activity against Human immunodeficiency virus 1 subtype A1 infected in human MT4 cells assessed as reduction in virus induced cytopathicity; format: functional, organism-based; conditions: Human immunodeficiency virus 1, subtype A1, MT4
Outline: (§1)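 Recombinant viruses were made by recombining patient-derived HIV-1 RT-PR sequences into an RT-PR-deleted HXB2 proviral clone transfected into MT4 cells. Subtype was assigned from PR/RT sequence by Smith-Waterman alignment to HXB2. MT4 cells (1.5 × 10^5/ml) were infected at MOI 0.01 with serially diluted compound for 5 days at 37°C. Viability was read by MTT and EC50 derived.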

[9] = tested on: Human immunodeficiency virus 1; test: Antiviral activity against Human immunodeficiency virus 1 group M subtype AG assessed as days to viral replication breakthrough at 40 nM by cell based assay; format: functional
[10] = tested on: Human immunodeficiency virus 1; test: Antiviral activity against Human immunodeficiency virus 1 group M subtype F1 assessed as days to viral replication breakthrough at 200 nM by cell based assay; format: functional
[11] = tested on: Human immunodeficiency virus 1; test: Antiviral activity against Human immunodeficiency virus 1 subtype D isolate 92UG024 infected in human PBMC cells by cell based assay; conditions: Human immunodeficiency virus 1, subtype D 92UG024, PBMC
[12] = tested on: Human immunodeficiency virus 1; test: Antiviral activity against Human immunodeficiency virus 1 subtype O misolate BCF01 infected in human PBMC cells by cell based assay; conditions: Human immunodeficiency virus 1, subtype O isolate BCF01, PBMC
[13] = tested on: Human immunodeficiency virus 1; test: Antiviral activity against Human immunodeficiency virus 1 subtype G isolate G3 infected in human PBMC cells by cell based assay; conditions: Human immunodeficiency virus 1, subtype G isolate G3, PBMC
[14] = tested on: Human immunodeficiency virus 1; test: Antiviral activity against Human immunodeficiency virus 1 subtype F isolate 93BR029 infected in human PBMC cells by cell based assay; conditions: Human immunodeficiency virus 1, subtype F isolate 93BR029, PBMC
[15] = tested on: Human immunodeficiency virus 1; test: Antiviral activity against Human immunodeficiency virus 1 group M subtype AE assessed as days to viral replication breakthrough at 10 nM by cell based assay; format: functional
[16] = tested on: Human immunodeficiency virus 1; test: Antiviral activity against Human immunodeficiency virus 1 subtype C infected in human MT4 cells assessed as reduction in virus induced cytopathicity; format: functional, organism-based; outline: as §1
[17] = tested on: Human immunodeficiency virus 1; test: Antiviral activity against Human immunodeficiency virus 1 group M subtype AG assessed as days to viral replication breakthrough at 10 nM by cell based assay; format: functional
[18] = tested on: Human immunodeficiency virus 1; test: Antiviral activity against Human immunodeficiency virus 1 group M subtype H assessed as days to viral replication breakthrough at 40 nM by cell based assay; format: functional
[19] = tested on: Human immunodeficiency virus 1; test: Antiviral activity against Human immunodeficiency virus 1 group M subtype D assessed as days to viral replication breakthrough at 40 nM by cell based assay; format: functional
[20] = tested on: Human immunodeficiency virus 1; test: Antiviral activity against Human immunodeficiency virus 1 group M subtype BG assessed as days to viral replication breakthrough at 10 nM by cell based assay; format: functional
[21] = tested on: Human immunodeficiency virus 1; test: Antiviral activity against Human immunodeficiency virus 1 subtype A isolate 92UG037 infected in human PBMC cells by cell based assay; conditions: Human immunodeficiency virus 1, subtype A isolate 92UG037, PBMC
[22] = tested on: Human immunodeficiency virus 1; test: Antiviral activity against Human immunodeficiency virus 1 subtype B isolate WEJO infected in human PBMC cells by cell based assay
[23] = tested on: Human immunodeficiency virus 1; test: Antiviral activity against Human immunodeficiency virus 1 group M subtype H assessed as days to viral replication breakthrough at 200 nM by cell based assay; format: functional
[24] = tested on: Human immunodeficiency virus 1; test: Antiviral activity against Human immunodeficiency virus 1 group M subtype AE assessed as days to viral replication breakthrough at 40 nM by cell based assay; format: functional
[25] = tested on: Human immunodeficiency virus 1; test: Antiviral activity against Human immunodeficiency virus 1 group M subtype H assessed as days to viral replication breakthrough at 10 nM by cell based assay; format: functional
[26] = tested on: Human immunodeficiency virus 1; test: Antiviral activity against Human immunodeficiency virus 1 group M subtype B assessed as days viral replication at 200 nM by cell based assay; format: functional
[27] = tested on: Human immunodeficiency virus 1; test: Antiviral activity against Human immunodeficiency virus 1 subtype G infected in human MT4 cells assessed as reduction in virus induced cytopathicity; format: functional, organism-based; outline: as §1
[28] = tested on: Human immunodeficiency virus 1; test: Antiviral activity against Human immunodeficiency virus 1 group M subtype C assessed as days to viral replication breakthrough at 40 nM by cell based assay; format: functional
[29] = tested on: Human immunodeficiency virus 1; test: Antiviral activity against Human immunodeficiency virus 1 subtype C isolate 93MW959 infected in human PBMC cells by cell based assay; conditions: Human immunodeficiency virus 1, subtype C isolate 93MW959, PBMC
[30] = tested on: Human immunodeficiency virus 1; test: Antiviral activity against Human immunodeficiency virus 1 subtype C isolate 93IN101 infected in human PBMC cells by cell based assay; conditions: Human immunodeficiency virus 1, subtype C isolate 93IN101, PBMC
[31] = tested on: Human immunodeficiency virus 1; test: Antiviral activity against Human immunodeficiency virus 1 group M subtype AG assessed as days f for viral replication at 200 nM by cell based assay; format: functional
[32] = tested on: Human immunodeficiency virus 1; test: Antiviral activity against Human immunodeficiency virus 1 subtype (H) infected in human MT4 cells assessed as reduction in virus induced cytopathicity; format: functional, organism-based; outline: as §1
[33] = tested on: Human immunodeficiency virus 1; test: Antiviral activity against Human immunodeficiency virus 1 subtype O isolate BCF02 infected in human PBMC cells by cell based assay; conditions: Human immunodeficiency virus 1, subtype O isolate BCF02, PBMC
[34] = tested on: Human immunodeficiency virus 1; test: Antiviral activity against Human immunodeficiency virus 1 group M subtype C assessed as days to viral replication breakthrough at 200 nM by cell based assay; format: functional
[35] = tested on: Human immunodeficiency virus 1; test: Antiviral activity against Human immunodeficiency virus 1 subtype D isolate 92UG001 infected in human PBMC cells by cell based assay; conditions: Human immunodeficiency virus 1, subtype D isolate 92UG001, PBMC
[36] = tested on: Human immunodeficiency virus 1; test: Antiviral activity against Human immunodeficiency virus 1 group M subtype A1 assessed as days to viral replication breakthrough at 10 nM by cell based assay; format: functional
[37] = tested on: Human immunodeficiency virus 1; test: Antiviral activity against Human immunodeficiency virus 1 group M subtype BG assessed as days to viral replication breakthrough at 200 nM by cell based assay; format: functional
[38] = tested on: Human immunodeficiency virus 1; test: Antiviral activity against Human immunodeficiency virus 1 subtype G isolate RU132 infected in human PBMC cells by cell based assay; conditions: Human immunodeficiency virus 1, subtype G isolate RU132, PBMC
[39] = tested on: Human immunodeficiency virus 1; test: Antiviral activity against Human immunodeficiency virus 1 subtype O isolate BCF03 infected in human PBMC cells by cell based assay; conditions: Human immunodeficiency virus 1, subtype O isolate BCF03, PBMC

For `Cc1cc(/C=C/C#N)cc(C)c1Nc1ccnc(Nc2ccc(C#N)cc2)n1` [RILPIVIRINE], the EC50 [1] was 0.07 nM, the EC50 [2] was 0.44 nM and the EC50 [3] was 0.51 nM. For the same compound, the EC50 [4] was 1.01 nM, the EC50 [5] was 0.26 nM and the Activity [6] was over 31 days. It also gave an Activity [7] of over 31 days, an EC50 [8] of 0.44 nM and an Activity [9] of over 31 days. For the same compound, the Activity [10] was over 31 days, the EC50 [11] was 0.38 nM and the EC50 [12] was 3.13 nM. The EC50 [13] was 0.25 nM, the EC50 [14] was 0.19 nM and the Activity [15] was over 31 days. It also gave an EC50 [16] of 0.3 nM, an Activity [17] of over 31 days and an Activity [18] of over 31 days. For the same compound, the Activity [19] was over 31 days, the Activity [20] was 10 days and the EC50 [21] was 0.24 nM. It also gave an EC50 [22] of 0.08 nM, an Activity [23] of over 31 days and an Activity [24] of over 31 days. The Activity [25] was over 31 days, the Activity [26] was over 31 days and the EC50 [27] was 0.14 nM. The Activity [28] was over 31 days, the EC50 [29] was 0.11 nM and the EC50 [30] was 0.53 nM. The Activity [31] was over 31 days, the EC50 [32] was 0.24 nM and the EC50 [33] was 2.88 nM. It also gave an Activity [34] of over 31 days, an EC50 [35] of 0.26 nM and an Activity [36] of 10 days. It also gave an Activity [37] of over 31 days, an EC50 [38] of 0.51 nM and an EC50 [39] of 8.45 nM.
